Measured values published in ChEMBL document CHEMBL3351782, “Synthesis and biological evaluation of glaucocalyxin A derivatives as potential anticancer agents” (Eur J Med Chem, 2014).

Columns and labels:
[1] = Antiproliferative activity against human HL60 cells after 48 hrs by MTT assay; type: functional, cell-based; details: HL-60, 48 h
Method in brief: (§1)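 Cells were seeded at 3 × 10^3 per well and exposed 24 h later, while growing exponentially, to compounds at final concentrations of 1.25 to 40 for 48 h. MTT (5 mg/mL in PBS) was then added for 6 h. The medium was aspirated, the formazan dissolved in DMSO and absorbance read at 570 nm. Survival is relative to untreated cells; IC50 comes from triplicate wells in at least three independent experiments.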

[2] = Antiproliferative activity against human SGC7901 cells after 48 hrs by MTT assay; type: functional, cell-based; details: SGC-7901, 48 h; method in brief: as §1
A549 = assay: Antiproliferative activity against human A549 cells after 48 hrs by MTT assay; type: functional, cell-based; details: A549, 48 h; method in brief: as §1
B16 = assay: Antiproliferative activity against mouse B16 cells after 48 hrs by MTT assay; type: functional, cell-based; details: B16, 48 h; method in brief: as §1
KB [3] = assay: Antiproliferative activity against human KB cells after 48 hrs by MTT assay; type: functional, cell-based; method in brief: as §1
[4] = Antiproliferative activity against human SMMC7721 cells after 48 hrs by MTT assay; type: functional, cell-based; details: SMMC-7721, 48 h; method in brief: as §1
[5] = Antiproliferative activity against human HL7702 cells after 48 hrs by MTT assay; type: cell-based; details: L02, 48 h; method in brief: as §1
KB [6] = assay: Induction of apoptosis in human KB cells assessed as viable cells level at 20 uM after 48 hrs by Annexin V and propidium iodide staining based flow cytometry (reference value: 84.3%); type: functional
Method in brief: (§2)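 KB cells were plated in 6-well plates at 2.5 × 10^5 cells/mL and treated for 48 h. Adherent and floating cells were pooled, washed twice in PBS and stained with Annexin V and PI in binding buffer for 20 min at room temperature. Samples were read immediately on a FACSCalibur; untreated cells served as control. Values are means ± SE of at least three independent experiments.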

KB [7] = assay: Induction of apoptosis in human KB cells assessed as necrotic cells level at 20 uM after 48 hrs by Annexin V and propidium iodide staining based flow cytometry (reference value: 3.64%); type: functional; method in brief: as §2
KB [8] = assay: Induction of apoptosis in human KB cells assessed as early apoptotic cells level at 40 uM after 48 hrs by Annexin V and propidium iodide staining based flow cytometry (reference value: 7.69%); type: functional; method in brief: as §2
KB [9] = assay: Induction of apoptosis in human KB cells assessed as late apoptotic cells level at 20 uM after 48 hrs by Annexin V and propidium iodide staining based flow cytometry (reference value: 4.4%); type: functional; method in brief: as §2
KB [10] = assay: Induction of apoptosis in human KB cells after 48 hrs by Annexin V and propidium iodide staining based flow cytometry; type: functional, cell-based; method in brief: as §2
KB [11] = assay: Induction of apoptosis in human KB cells assessed as viable cells level at 40 uM after 48 hrs by Annexin V and propidium iodide staining based flow cytometry (reference value: 84.3%); type: functional; method in brief: as §2
KB [12] = assay: Induction of apoptosis in human KB cells assessed as viable cells level at 10 uM after 48 hrs by Annexin V and propidium iodide staining based flow cytometry (reference value: 84.3%); type: functional; method in brief: as §2
[13] = Stability in 80% rat plasma assessed as parent compound remaining at 1 uM at 37 degC after 24 hrs by HPLC method; type: ADME, cell-free; details: read-out: Stability
Method in brief: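 Thawed rat plasma was diluted to 80% v/v with 0.1 M PBS, pH 7.4. Compound was spiked from DMSO stock (1% v/v DMSO final) and held at 37 °C. Aliquots were quenched with two volumes of acetonitrile and centrifuged at 4 °C, 10,000 g, 10 min. Supernatants were run on HPLC with external standard; the result is percent parent remaining at 24 h, mean ± SD, n = 3.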

KB [14] = assay: Induction of apoptosis in human KB cells assessed as early apoptotic cells level at 10 uM after 48 hrs by Annexin V and propidium iodide staining based flow cytometry (reference value: 7.69%); type: functional; method in brief: as §2
KB [15] = assay: Prodrug conversion in human KB cells lysates assessed as glaucocalyxin A formation at 500 uM in presence of 10 mM cysteine by LC-HRMS method; type: ADME, cell-based, Lysate
Method in brief: (§3)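 KB cells (5 × 10^6) were lysed by freeze/thaw. DMSO stock prepared just before use was added to lysate already containing cysteine, with DMSO matched in controls, and incubated at 37 °C. Aliquots taken at 30 min and 1 h were mixed with two volumes of acetonitrile and centrifuged (4 °C, 10,000 g, 10 min). They were analysed by LC-HRMS in positive mode using a water + 0.1% formic acid/methanol gradient.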

KB [16] = assay: Induction of apoptosis in human KB cells assessed as necrotic cells level at 40 uM after 48 hrs by Annexin V and propidium iodide staining based flow cytometry (reference value: 3.64%); type: functional; method in brief: as §2
KB [17] = assay: Induction of apoptosis in human KB cells assessed as late apoptotic cells level at 10 uM after 48 hrs by Annexin V and propidium iodide staining based flow cytometry (reference value: 4.4%); type: functional; method in brief: as §2
KB [18] = assay: Prodrug conversion in human KB cells lysates assessed as formation of cysteine conjugates at 500 uM in presence of 10 mM cysteine by LC-HRMS method; type: ADME, cell-based, Lysate; method in brief: as §3
KB [19] = assay: Induction of apoptosis in human KB cells assessed as early apoptotic cells level at 20 uM after 48 hrs by Annexin V and propidium iodide staining based flow cytometry (reference value: 7.69%); type: functional; method in brief: as §2
KB [20] = assay: Induction of apoptosis in human KB cells assessed as necrotic cells level at 10 uM after 48 hrs by Annexin V and propidium iodide staining based flow cytometry (reference value: 3.64%); type: functional; method in brief: as §2
[21] = Chemical stability in 10 mM pH 7.4 PBS buffer assessed as parent compound remaining at 1 uM at 37 degC after 24 hrs by HPLC method; type: physicochemical; details: read-out: Stability
Method in brief: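 DMSO stock was diluted into pre-warmed 10 mM PBS, pH 7.4, with 1% v/v DMSO final, and incubated at 37 °C. Aliquots were taken at set times and injected directly onto reversed-phase HPLC (ODS column, water + 0.1% TFA eluent, external standard). The result is percent parent remaining after 24 h, mean ± SD, n = 3.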

KB [22] = assay: Induction of apoptosis in human KB cells assessed as late apoptotic cells level at 40 uM after 48 hrs by Annexin V and propidium iodide staining based flow cytometry (reference value: 4.4%); type: functional; method in brief: as §2

Row | Compound | IC50 [1] | IC50 [2] | IC50 (A549) | IC50 (B16) | IC50 (KB [3]) | IC50 [4] | also measured
1 | CC1(C)C(=O)CC[C@]2(C)[C@@H]1C[C@@H](O)[C@]13C(=O)C(CNc4ccccc4Br)[C@H](CC[C@@H]21)[C@H]3O (some centres not stated) | 12.5 µM | 33.5 µM | 32.6 µM | 15.2 µM | 13.9 µM | 28.4 µM | –
2 | CC1(C)C(=O)CC[C@]2(C)[C@@H]1C[C@@H](O)[C@]13C(=O)C(CNc4ccccc4)[C@H](CC[C@@H]21)[C@H]3O (some centres not stated) | 15.1 µM | 32.6 µM | 37.2 µM | 11.5 µM | 31 µM | 48 µM | –
3 | CC1(C)C(=O)CC[C@]2(C)[C@@H]1C[C@@H](O)[C@]13C(=O)C(CNc4ccc(Cl)cc4)[C@H](CC[C@@H]21)[C@H]3O (some centres not stated) | 14.1 µM | 21.2 µM | 15.8 µM | 9.4 µM | 6.54 µM | 14.1 µM | –
4 | CC1(C)C(=O)CC[C@]2(C)[C@@H]1C[C@@H](O)[C@]13C(=O)C(CNc4ccccc4Cl)[C@H](CC[C@@H]21)[C@H]3O (some centres not stated) | 23 µM | 28.6 µM | 21.6 µM | 16.7 µM | 11 µM | 32.3 µM | –
5 | CC1(C)C(=O)CC[C@]2(C)[C@@H]1C[C@@H](O)[C@]13C(=O)C(CNc4ccc(S(=O)(=O)c5ccccc5)cc4)[C@H](CC[C@@H]21)[C@H]3O (some centres not stated) | 15.3 µM | 15.5 µM | 13.7 µM | 10.5 µM | 5.64 µM | 14.1 µM | –
6 | COc1ccc(NCC2C(=O)[C@@]34[C@H](O)C[C@@H]5C(C)(C)C(=O)CC[C@@]5(C)[C@@H]3CC[C@@H]2[C@H]4O)cc1 (some centres not stated) | 5.7 µM | 22.4 µM | 13.6 µM | 12.1 µM | 6.41 µM | 18 µM | –
7 | CC1(C)C(=O)CC[C@]2(C)[C@@H]1C[C@@H](O)[C@]13C(=O)C(CNc4ccc(C(=O)O)cc4)[C@H](CC[C@@H]21)[C@H]3O (some centres not stated) | 10.5 µM | 22.3 µM | 11.7 µM | 6.79 µM | 6.13 µM | 16.8 µM | IC50 [5]: 35.4 µM
8 | CC(=O)c1ccc(NCC2C(=O)[C@@]34[C@H](O)C[C@@H]5C(C)(C)C(=O)CC[C@@]5(C)[C@@H]3CC[C@@H]2[C@H]4O)cc1 (some centres not stated) | 11.7 µM | 31.9 µM | 21.8 µM | 18.3 µM | 12.6 µM | 26.1 µM | –
9 | CC1(C)C(=O)CC[C@]2(C)[C@@H]1C[C@@H](O)[C@]13C(=O)C(CNc4cccc(C#N)c4)[C@H](CC[C@@H]21)[C@H]3O (some centres not stated) | 23.2 µM | 24.4 µM | 21.3 µM | 18.2 µM | 8.08 µM | 19.1 µM | –
10 | Cc1ccccc1NCC1C(=O)[C@@]23[C@H](O)C[C@@H]4C(C)(C)C(=O)CC[C@@]4(C)[C@@H]2CC[C@@H]1[C@H]3O (some centres not stated) | 18.1 µM | 38.4 µM | 24.7 µM | 19.2 µM | 23.4 µM | 22.2 µM | –
11 | CC1(C)C(=O)CC[C@]2(C)[C@@H]1C[C@@H](O)[C@]13C(=O)C(CNc4ccc(F)cc4)[C@H](CC[C@@H]21)[C@H]3O (some centres not stated) | 17.8 µM | 34.2 µM | 22.7 µM | 12.9 µM | 12.3 µM | 19.8 µM | –
12 | CC1(C)C(=O)CC[C@]2(C)[C@@H]1C[C@@H](O)[C@]13C(=O)C(CNc4ccccc4F)[C@H](CC[C@@H]21)[C@H]3O (some centres not stated) | 15.6 µM | 24.3 µM | 20.6 µM | 9.59 µM | 11.2 µM | 14.5 µM | –
13 | Cc1ccc(NCC2C(=O)[C@@]34[C@H](O)C[C@@H]5C(C)(C)C(=O)CC[C@@]5(C)[C@@H]3CC[C@@H]2[C@H]4O)cc1 (some centres not stated) | 8.92 µM | 16.1 µM | 10.6 µM | 8.54 µM | 7.22 µM | 12.2 µM | Activity (KB [6]): 69.9%; Activity (KB [7]): 4.13%; Activity (KB [8]): 23.4%; Activity (KB [9]): 5.42%; Activity (KB [10]): Dose-dependent effect; Activity (KB [11]): 49%; Activity (KB [12]): 77.9%; remaining at 24 h, 1 µM [13]: 86.4%; Activity (KB [14]): 14.5%; Drug metabolism (KB [15]): metabolite_detected; Activity (KB [16]): 11.9%; Activity (KB [17]): 4.46%; Retention_time (KB [18]): 2.52 min; Activity (KB [19]): 20.5%; Activity (KB [20]): 3.19%; remaining at 24 h, 1 µM [21]: 104%; Activity (KB [22]): 15.6%; IC50 [5]: 21.1 µM
14 | O=c1[nH]cc(F)c(=O)[nH]1 [FLUOROURACIL] | 27 µM | 59.9 µM | 51.6 µM | 17.9 µM | 53.5 µM | 67.7 µM | –
15 | CC1(C)C(=O)CC[C@]2(C)[C@@H]1C[C@@H](O)[C@]13C(=O)C(CNC4CCCCC4)[C@H](CC[C@@H]21)[C@H]3O (some centres not stated) | 9.35 µM | 20.7 µM | 11.1 µM | 5.66 µM | 11.3 µM | 15.2 µM | IC50 [5]: 8.95 µM
16 | CC1(C)C(=O)CC[C@]2(C)[C@@H]1C[C@@H](O)[C@]13C(=O)C(CNc4ccc(Br)cc4)[C@H](CC[C@@H]21)[C@H]3O (some centres not stated) | 14.6 µM | 25.4 µM | 19.2 µM | 10.9 µM | 6.31 µM | 18.1 µM | –
17 | Cc1cccc(NCC2C(=O)[C@@]34[C@H](O)C[C@@H]5C(C)(C)C(=O)CC[C@@]5(C)[C@@H]3CC[C@@H]2[C@H]4O)c1 (some centres not stated) | 13.5 µM | 38.7 µM | 28.3 µM | 14.4 µM | 29.6 µM | 20.7 µM | –
